Screening results as filed in PubChem BioAssay.
Most compounds without a hit are left out; they make up all but 3.8% or so of the library.
NPY-Y2 PAM-ag: potentiators or agonists of human neuropeptide Y receptor Y2. AID 1359. P49146. cells expressing NPY-Y2, potentiator/agonist read-out. activation, % at 3.6 µM. actives 0.45% (n = 220,000); in the data active means activation above about 27%;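 further: cells stimulated with NPY near EC25 plus isoproterenol at EC100; 0% = vehicle plus submaximal agonist and 100% = vehicle plus saturating agonist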
NPY1 pot ag: potentiators or agonists of human neuropeptide Y receptor Y1; P25929; NPY-Y1 expressing cells, potentiator/agonist activation; activation, % at 3.6 µM; actives 0.37% (n = 220,000); in the data active means activation above about 33%, passing the limit was not always enough;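 further: cells stimulated with NPY at EC10 then isoproterenol at EC100; 0% = low agonist plus stimulus and 100% = saturating agonist plus stimulus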
Target sequence (P25929 whole entry, looked up): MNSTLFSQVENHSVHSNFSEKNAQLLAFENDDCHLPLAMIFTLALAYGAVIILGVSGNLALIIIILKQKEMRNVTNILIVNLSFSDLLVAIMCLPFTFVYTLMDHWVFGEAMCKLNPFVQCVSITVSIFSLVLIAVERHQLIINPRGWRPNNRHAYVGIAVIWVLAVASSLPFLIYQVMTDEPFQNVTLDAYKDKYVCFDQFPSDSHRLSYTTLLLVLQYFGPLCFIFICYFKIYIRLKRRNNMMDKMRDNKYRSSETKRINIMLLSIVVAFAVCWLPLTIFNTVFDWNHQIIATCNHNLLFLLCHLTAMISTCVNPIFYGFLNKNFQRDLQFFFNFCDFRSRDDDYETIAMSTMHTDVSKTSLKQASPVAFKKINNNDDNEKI
RAM network inh: yeast RAM network inhibition; S. cerevisiae dse1pr::URA3 reporter, 5-FOA growth OD615, 2 d; analog-sensitive cbk1-as2 kinase mutant strain; inhibition, % at 50 µM; actives 1.8% (n = 190,000);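 active means inhibition above a set limit, 3 SD over mean compound inhibition, cut at about 8.4% in these data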;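 further: 0% = DMSO-only wells with no growth and 100% = 10 µM 1-NA-PP1 full growth; inhibition rescues growth on 5-FOA so higher OD means more RAM inhibition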
Insulin prom inh: TRM-6 insulin promoter activity inhibition. TRM-6 cells, insulin promoter-eGFP reporter, imaging; reporter expression induced with tamoxifen. inhibition, % at 2 µM. actives 0.9% (n = 130,000). AID 1273;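 active means inhibition above the mean plus 3 SD, with well images judged a real hit on visual review, cut at about 60% in these data, passing the limit was not always enough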
NPY Y1 blocker: blocks the human neuropeptide Y Y1 receptor. HEK293-CNG Y1 cells, membrane potential fluorescence; NPY at EC95, then isoproterenol. inhibition, % at 3.6 µM. actives 1% (n = 200,000);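 active means inhibition above the campaign mean inhibition of all tested compounds plus 3 SD, cut at about 20% in these data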;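 further: 0% = DMSO wells given NPY plus isoproterenol and 100% = isoproterenol alone without NPY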
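Test system: HEK293 cells co-expressing NPY Y1 receptor and cyclic-nucleotide gated channel; Also added: NPY (25 nM), isoproterenol (1 µM), Ro 20-1724 (25 µM); Compound dosing: one concentration, 3.6 µM, in 0.4% DMSO; Timing: dye 3 h, compound 60 min room temperature, stimulation 45 min; Technique: Membrane-potential fluorescent dye readout.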
NPY-Y2 antag: NPY-Y2 (human) receptor antagonism; P49146; NPY-Y2 expressing cells, antagonist mode; inhibition, % at 2.7 µM; actives 0.99% (n = 140,000); in the data active means inhibition above about 17%;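 further: 0% = vehicle with agonist challenge and 100% = reference antagonist with challenge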
* hit, by the source's call; i = inactive; . = no result shown; ! = repeats disagree.

SMILES	NPY-Y2 PAM-ag	NPY1 pot ag	RAM network inh	Insulin prom inh	NPY Y1 blocker	NPY-Y2 antag
COc1ccc(C(c2nnnn2CC2CCCO2)N2CCN(c3ccc(F)cc3)CC2)cc1 (stereo not given)	-7.6	13.7	0.8	.	2.8	1.0
CCN(Cc1ccccc1)C(c1cccs1)c1nnnn1C1CCCCC1 (stereo not given)	7.0	4.8	9.3*	18.8	13.1	9.3
O=C1NC(=S)S/C1=C\c1ccc(SCc2ccco2)o1	0.4	13.4	4.0	.	5.7	1.7
CN1C(=O)/C(=C/c2cn(CC(=O)N3CCCCC3)c3ccccc23)c2ccccc21	0.7	-3.7	5.5	-3.6	-1.6	7.8
S=c1[nH]cc(-c2ccccc2)n1-c1cccc(Cl)c1	32.4*	39.2*	3.6	28.1	-5.7	-2.5
O=C1CC(=C(c2ccccc2)c2ccccc2)C(=O)N1CCCCN1CCN(c2cccc(Cl)c2)CC1	1.3	11.1	-1.1	14.3	16.1	7.8
Cc1ccc([N+](=O)[O-])cc1N=C(c1cccc(Br)c1)N1CCOCC1	-15.0	7.2	1.4	.	-2.4	4.8
COc1cccc(-c2nn(-c3ccccc3)cc2CNC(C)Cn2cncn2)c1 (stereo not given)	12.3	4.0	-0.1	.	0.4	.
CC(=O)c1ccccc1NS(=O)(=O)c1ccccc1Cl	6.7	-16.2	3.5	23.5	0.8	.
CCOC(=O)/C(C#N)=c1/s/c(=C2\C=Cc3ccccc3N2CC)c(=O)n1CC	-0.5	1.6	2.8	9.7	7.2	-0.9
Cc1ccc(C2(c3noc(CN(C)Cc4cnn(C)c4)n3)CCCC2)cc1	3.1	3.7	0.8	.	3.7	.
CC(C)N1CCC(NC(=O)NC2CCCCC2)CC1	0.9	3.6	-0.2	.	2.3	.
CCCC(=O)Nc1nnc(COC)s1	5.3	-16.8	2.8	89.5*	4.3	0.9
CCn1nc(NC(=O)c2cccs2)c2cc3ccccc3nc21	13.1	10.3	-1.4	-46.7	2.0	.
CC1CCN(CCCOc2ccc(OCc3ccccc3)cc2)CC1	-10.7	-42.2	1.3	-18.2	23.9*	22.5*
Cc1cc(C)c(S(=O)(=O)Nc2ccccc2C(=O)OCC(=O)NCc2ccccc2)c(C)c1	2.2	10.2	8.7*	.	-2.7	.
CCCCN(C(=S)NC(=O)c1cc(OC)c(OC)c(OC)c1)c1c(N)n(Cc2ccccc2)c(=O)[nH]c1=O	5.4	17.1	-0.4	18.2	9.7	0.2
Cn1ccnc1C1CCCCN1Cc1nc(Cc2cccc(C(F)(F)F)c2)no1 (stereo not given)	-9.2	-8.0	1.9	.	7.5	.
CCOC(=O)CC(=O)CSc1nc2c(sc(=S)n2-c2ccc(OCC)cc2)c(=O)[nH]1	-14.5	-26.5	8.7*	-22.2	-3.6	4.3
O=C(Cn1cnc2ccccc2c1=O)NNC(=O)c1ccccc1	10.4	7.0	.	.	.	.
CC(NC(=O)c1cc(-c2ccc3c(c2)OCO3)nc2ccccc12)C(C)(C)C (stereo not given)	-118.9	-455.8	3.1	.	146.8*	151.0*
Cn1c(SCc2cnc(-c3ccccc3)s2)nnc1C1COc2ccccc2O1 (stereo not given)	0.6	14.2	3.7	.	3.4	0.8
O=C(/C=C/c1ccc(N2CCCCC2)c([N+](=O)[O-])c1)c1ccc(O)cc1	17.9	20.3	8.6*	83.3*	-2.0	.
Cn1c(C(=O)OC(C(=O)NC2CCCCC2)c2cccnc2)cc2sccc21 (stereo not given)	-68.3	-35.5	3.4	i	10.4	9.3
COc1cc(/C=C2\SC(=S)N(NS(=O)(=O)c3ccccc3)C2=O)cc(OC)c1OC	-21.6	-9.6	.	.	.	.
SMILES	NPY-Y2 PAM-ag	NPY1 pot ag	RAM network inh	Insulin prom inh	NPY Y1 blocker	NPY-Y2 antag
N#C/C(=C/c1ccc(CNC(=O)C(=O)Nc2cc(Cl)cc(Cl)c2)o1)C(=O)NCc1cccnc1	-5.3	-22.7	8.6*	.	4.0	3.6
O=C(c1ccc(-n2cccn2)cc1)N1CCc2ccccc2C1	-21.1	-17.2	.	.	.	.
COc1ccccc1C(=O)/C=C/c1ccc(N2CCCCC2)c([N+](=O)[O-])c1	6.9	15.9	9.7*	59.2	-2.0	-0.7
Cc1ccc(-c2nc(=S)c3c(n2Cc2ccco2)CCCC3)cc1	1.1	-33.0	5.9	28.1	21.4*	16.4
Cc1ccc(Nc2nnc(SCc3cc(=O)n4cc(C)ccc4n3)s2)cc1	-8.9	8.5	10.8*	28.2	4.2	0.5
Cc1ccn2c(Nc3ccccc3C)c(-c3cccnc3)nc2c1	53.3*	61.2*	0.0	.	-0.2	.
O=C(CN1C(=O)CCC1=O)NC(=O)NC1CCCC1	-58.5	-8.6	.	.	.	.
CCCn1c(CCc2ccccc2)nnc1SCC(=O)N1CCOCC1	11.0	7.5	1.8	78.1*	-7.8	-2.0
Cc1c[nH]c2cccc(OCC(O)CNC(C)(C)C)c12 (stereo not given)	104.0*	108.8*	1.1	46.7	-18.3	0.4
O=C1SC(SCc2ccccc2)=N/C1=C\c1ccco1	2.4	6.6	8.8*	31.2	-3.7	0.4
CCN(CC)c1nc2ccccc2[nH]1	-9.0	-10.2	0.4	72.2*	2.6	2.6
O=[N+]([O-])c1ccc(C2(O)CN(c3ccccc3)C3=[N+]2CCS3)cc1 (stereo not given)	-18.2	-21.6	1.9	.	9.0	.
CCCOc1ccc(C2/C(=C(\O)c3c(C)[nH]c(C(=O)OC)c3C)C(=O)C(=O)N2CCN(C)C)cc1 (stereo not given)	-3.8	15.8	0.4	84.6*	2.0	1.3
COc1ccc(Cl)cc1NC(=O)CCc1nc(-c2ccccc2F)no1	-13.3	-21.9	1.3	.	8.6	.
Cc1onc(-c2ccccc2)c1C(=O)NCC(O)c1ccccc1 (stereo not given)	-2.6	-2.0	.	.	.	.
Cc1cccc(-n2c(SCC(=O)N3CC(=O)Nc4ccccc43)nc3ccccc3c2=O)c1C	7.7	8.4	9.6*	-32.4	3.4	4.8
Cc1cccc(-n2c3nc(=O)[nH]c(=O)c-3cc3c(C)nn(-c4ccccc4)c32)c1	-2.3	-2.8	0.7	62.5*	-2.6	-1.8
CS(=O)c1nc(-c2ccc(Br)cc2)cc(-c2ccccc2)c1C#N (stereo not given)	66.0*	101.2*	2.3	.	-9.2	1.8
O=C(CSc1nnc(CN2CCOCC2)n1-c1ccc(Cl)cc1)Nc1cc(Cl)ccc1O	11.3	35.4	11.3*	-46.4	-12.0	0.6
C/C(=N\Nc1ccc([N+](=O)[O-])cc1[N+](=O)[O-])C(C)C(C)C (stereo not given)	-3.9	-1.7	9.6*	.	10.5	.
Cc1ccc(C(=O)Oc2cccc(NC(=O)c3ccccc3)c2)cc1C	-9.3	-22.1	10.5*	15.6	0.8	8.9
O=C(Cc1nc2ccccc2[nH]1)c1cccc([N+](=O)[O-])c1	4.6	24.1	.	.	.	.
O=C1CC(N2CCN(c3ccccc3)CC2)C(=O)N1c1ccc2c(c1)OCO2 (stereo not given)	-2.0	8.8	0.2	5.3	-2.2	.
CCN1C(c2ccc(F)cc2)=CS/C1=C(\C#N)c1nnc2n1-c1ccccc1SC2	3.6	-13.1	3.4	.	4.2	1.2
